biological target: T1, Adrenergic receptor alpha-1 (Rattus norvegicus, UniProt P15823+P23944+P43140); experiment: Alpha adrenergic receptor activity in rat aorta; assay type: tissue-based
T1 sequence (P15823 whole entry): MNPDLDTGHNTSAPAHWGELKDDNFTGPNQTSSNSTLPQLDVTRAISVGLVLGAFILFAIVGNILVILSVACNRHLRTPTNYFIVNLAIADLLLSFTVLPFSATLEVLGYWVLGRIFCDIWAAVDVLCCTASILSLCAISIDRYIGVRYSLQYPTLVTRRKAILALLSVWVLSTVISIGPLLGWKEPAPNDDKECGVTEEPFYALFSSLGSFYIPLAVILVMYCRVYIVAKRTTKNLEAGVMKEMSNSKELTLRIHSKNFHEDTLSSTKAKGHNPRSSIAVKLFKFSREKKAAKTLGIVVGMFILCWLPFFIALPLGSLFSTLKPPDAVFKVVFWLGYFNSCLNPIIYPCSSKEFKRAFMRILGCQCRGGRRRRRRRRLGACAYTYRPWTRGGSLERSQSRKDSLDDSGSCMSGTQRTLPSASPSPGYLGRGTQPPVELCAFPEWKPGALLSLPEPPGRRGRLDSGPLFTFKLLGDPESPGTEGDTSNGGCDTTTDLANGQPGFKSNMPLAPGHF
T1 sequence (P23944 whole entry): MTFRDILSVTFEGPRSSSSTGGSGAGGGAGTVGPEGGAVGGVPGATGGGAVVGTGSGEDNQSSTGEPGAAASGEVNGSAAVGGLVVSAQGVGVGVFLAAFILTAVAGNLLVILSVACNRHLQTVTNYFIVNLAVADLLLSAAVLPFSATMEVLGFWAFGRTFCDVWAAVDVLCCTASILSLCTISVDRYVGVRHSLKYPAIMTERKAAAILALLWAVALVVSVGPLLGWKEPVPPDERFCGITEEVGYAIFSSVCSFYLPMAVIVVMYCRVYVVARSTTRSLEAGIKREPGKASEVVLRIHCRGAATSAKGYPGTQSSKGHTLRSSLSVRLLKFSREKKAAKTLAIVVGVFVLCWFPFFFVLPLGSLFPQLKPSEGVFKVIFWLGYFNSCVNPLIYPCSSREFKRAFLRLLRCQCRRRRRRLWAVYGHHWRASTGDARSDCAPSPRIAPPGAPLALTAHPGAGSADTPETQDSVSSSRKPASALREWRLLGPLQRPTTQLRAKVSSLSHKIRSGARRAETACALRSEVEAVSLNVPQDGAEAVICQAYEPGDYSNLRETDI
T1 sequence (P43140 whole entry): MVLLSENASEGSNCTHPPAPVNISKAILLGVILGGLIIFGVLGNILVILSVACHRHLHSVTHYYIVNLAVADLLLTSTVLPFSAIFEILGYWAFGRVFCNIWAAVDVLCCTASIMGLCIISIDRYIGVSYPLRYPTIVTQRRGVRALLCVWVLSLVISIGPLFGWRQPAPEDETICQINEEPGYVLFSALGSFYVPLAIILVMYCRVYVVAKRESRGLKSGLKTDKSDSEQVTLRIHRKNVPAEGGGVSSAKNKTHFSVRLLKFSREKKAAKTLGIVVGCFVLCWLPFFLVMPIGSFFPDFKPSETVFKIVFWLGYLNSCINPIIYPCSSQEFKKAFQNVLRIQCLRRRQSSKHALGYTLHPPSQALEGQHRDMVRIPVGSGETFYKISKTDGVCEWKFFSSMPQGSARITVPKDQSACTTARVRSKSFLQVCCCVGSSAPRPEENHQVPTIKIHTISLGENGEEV
Method in brief: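 Rat aortic strips held at 2 g resting tension, stabilized about 1 h. Propranolol 10^-6 M for 30 min to block β-receptors. Isometric contraction recorded. Tissues primed with an agonist level giving 70-80% of maximal response, then washed every 15 min for 60 min. Two cumulative norepinephrine curves (10^-10–10^-7 M), with ascorbic acid 1.13 × 10^-5 M present, run before and after 30 min antagonist preincubation. One antagonist concentration per preparation. Reported as pA2.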

pA2 | SMILES
5.2 | O=C(NCc1ncc[nH]1)C(c1ccccc1)C1CCCCC1.O=C(O)C(=O)O (stereo not drawn)
5.7 | O=C(NCCC1=NCCN1)C(c1ccccc1)C1CCCCC1.O=C(O)C(=O)O (stereo not drawn)
4.5 | O=C(NCCN1CCOCC1)C(c1ccccc1)C1CCCCC1.O=C(O)C(=O)O (stereo not drawn)
6 | O=C(NCCN1CCCCC1)C(c1ccccc1)C1CCCCC1.O=C(O)C(=O)O (stereo not drawn)
5.4 | O=C(NCCc1ncc[nH]1)C(c1ccccc1)C1CCCCC1.O=C(O)C(=O)O (stereo not drawn)
5.5 | Cl.O=C(NC1CCCCN1)C(c1ccccc1)C1CCCCC1 (stereo not drawn)
5.4 | CCN(CC)CCNC(=O)C(c1ccccc1)C1CCCCC1.Cl (stereo not drawn)
6.1 | Cl.O=C(NCC1=NCCN1)C(c1ccccc1)C1CCCCC1 (stereo not drawn)
6.7 | CN(CC(=O)NC(c1ccccc1)C1CCCCC1)C1CCCCC1.O=C(O)/C=C\C(=O)O (stereo not drawn)
5.3 | CN(C(=O)CNC1CCCCC1)C(c1ccccc1)C1CCCCC1.O=C(O)/C=C\C(=O)O (stereo not drawn)
6.6 | O=C(NCCNC1CCCCC1)C(c1ccccc1)C1CCCCC1 (stereo not drawn)
6.5 | O=C(CNC1CCCCC1)NC(c1ccccc1)C1CCCCC1 (stereo not drawn)
5.8 | O=C(CCCNC1CCCCC1)NC(c1ccccc1)C1CCCCC1 (stereo not drawn)
6.1 | O=C(CCNC1CCCCC1)NC(c1ccccc1)C1CCCCC1 (stereo not drawn)

The remaining lines, values behind:

SMILES | pA2
COc1ccc(CCN(C)CC(=O)NC(c2ccccc2)C2CCCCC2)cc1OC.O=C(O)C(=O)O (stereo not drawn) | 6.5
CN(CC(=O)NC(c1ccccc1)C1CCCCC1)CC1COc2ccccc2O1.O=C(O)C(=O)O (stereo not drawn) | 6.15
O=C(CCc1ncc[nH]1)NC(c1ccccc1)C1CCCCC1.O=C(O)C(=O)O (stereo not drawn) | 4.2
O=C(CC1=NCCN1)NC(c1ccccc1)C1CCCCC1.O=C(O)C(=O)O (stereo not drawn) | 5.8
O=C(Cc1ncc[nH]1)NC(c1ccccc1)C1CCCCC1.O=C(O)C(=O)O (stereo not drawn) | 5.9
O=C(CCC1=NCCN1)NC(c1ccccc1)C1CCCCC1.O=C(O)C(=O)O (stereo not drawn) | 5.4
NCC(=O)NC(c1ccccc1)C1CCCCC1.O=C(O)/C=C\C(=O)O (stereo not drawn) | 4.5
O=C(NCc1c[nH]cn1)C(c1ccccc1)C1CCCCC1.O=C(O)/C=C\C(=O)O (stereo not drawn) | 4.1
O=C(CNCC1COc2ccccc2O1)NC(c1ccccc1)C1CCCCC1.O=C(O)/C=C\C(=O)O (stereo not drawn) | 6
O=C(Cc1c[nH]cn1)NC(c1ccccc1)C1CCCCC1.O=C(O)/C=C\C(=O)O (stereo not drawn) | 5.3
COc1ccccc1N1CCN(CCC(=O)NC(c2ccccc2)C2CCCCC2)CC1.O=C(O)/C=C\C(=O)O (stereo not drawn) | 6
CN(CC(=O)N(C)C(c1ccccc1)C1CCCCC1)C1CCCCC1.O=C(O)/C=C\C(=O)O (stereo not drawn) | 4.5
CCN(CC)CC(=O)NC(c1ccccc1)C1CCCCC1 (stereo not drawn) | 6
C1CCC(C(CC2CCCCN2)C2CCCCC2)CC1 (stereo not drawn) [PERHEXILINE] | 6.7
